Laboratory results from ChEMBL document CHEMBL4840308, “Design and synthesis of Mannich base-type derivatives containing imidazole and benzimidazole as lead compounds for drug discovery in Chagas Disease” (Eur J Med Chem, 2021).
Active and inactive are the calls of the source. No cut-off for these calls is given here.

Legend:
Trypanosoma cruzi [1] = experiment: Trypanocidal activity against Trypanosoma cruzi trypomastigotes assessed as fold decrease in benznidazole IC50 by alamar blue staining based fluorescence analysis relative to control; type: functional
Method in brief: (§1)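 Benznidazole IC50 redetermined by Alamar Blue or fluorescence read-outs under each stage's standard seeding conditions in the presence of the partner drug at its IC50; combination index by isobologram method (Ci <1 synergy, =1 additive, >1 antagonism); triplicate per plate, repeated at least twice.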

Trypanosoma cruzi [2] = experiment: Antiprotozoal activity against Trypanosoma cruzi epimastigotes assessed as inhibition of parasite growth incubated for 72 hrs followed by alamar blue addition further incubated for 24 hrs; type: functional, organism-based
Method in brief: (§2)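 CL-Luc:Neon epimastigotes, 2.5 x 10^5/well in RPMI-1640, exposed 72 h at 27 C to 8-point 2:1 serial dilutions (DMSO <0.5% final); Alamar Blue […] added, 24 h further, read at 540 nm; IC50 interpolated from sigmoidal variable-slope fit; triplicates, three independent experiments.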

Trypanosoma cruzi [3] = experiment: Trypanocidal activity against Trypanosoma cruzi amastigotes assessed as inhibition of parasite growth by alamar blue staining based fluorescence analysis; type: functional, organism-based
Trypanosoma cruzi [4] = experiment: Trypanocidal activity against Trypanosoma cruzi epimastigotes assessed as inhibition of parasite growth by alamar blue staining based fluorescence analysis; type: functional, organism-based; method in brief: as §2
[5] = Selectivity index, ratio of cytotoxicity against golden hamster BSR cells to IC50 for antitrypanosomal activity against Trypanosoma cruzi amastigotes infected in BSR cells; type: toxicity, cell-based; settings: read-out: Selectivity Index
Method in brief: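 Selectivity index as ratio of BSR cell IC50 to intracellular amastigote IC50 (72 h fluorescence read-out).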

Trypanosoma cruzi [6] = experiment: Trypanocidal activity against Trypanosoma cruzi CL-Luc-Neon amastigotes infected in BSR cells assessed as inhibition of parasite growth at 20 times IC50 incubated for 20 days measured after 30 days of compound wash out by epifluorescence microscopy analysis; type: functional, organism-based; settings: time 20.0 day
Method in brief: (§3)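 BSR cells on 8-well slides or 24-well plates infected with CL-Luc:Neon trypomastigotes as in the amastigote assay, then exposed to 10 or 20 x IC50 for 10 or 20 days, compound renewed every 4 days; after removal, followed up to 30 days by light and fluorescence microscopy at 37 C, 5% CO2; three wells per treatment, 30 captures per timepoint; relapse day recorded.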

Trypanosoma cruzi [7] = experiment: Antiprotozoal activity against Trypanosoma cruzi epimastigotes assessed as decrease in parasitemia by measuring change in fluorescence intensity at >2.5 uM measured after 3 days by flourescence based analysis; type: functional, organism-based; settings: dose microM >2.5, time 3.0 day
Trypanosoma cruzi [8] = experiment: Synergistic trypanocidal activity against Trypanosoma cruzi trypomastigotes assessed as combination index at IC50 in presence of benznidazole by alamar blue staining based fluorescence analysis; type: functional; method in brief: as §1
[9] = Cytotoxicity against golden hamster BSR cells assessed as reduction in cell viability incubated for 72 hrs followed by alamar blue addition further incubated for 6 hrs; type: cell-based; settings: Mesocricetus auratus
Method in brief: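 BSR (BHK-21 subclone) cells, 5 x 10^4/well in DMEM with 5% FBS, adhered 6 h at 37 C, 5% CO2, then given 8-point 2:1 drug dilutions for 72 h; Alamar Blue added for 6 h, absorbance 540 nm; IC50 from sigmoidal variable-slope fit; triplicates, three independent experiments.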

Trypanosoma cruzi [10] = experiment: Antitrypanosomal activity against Trypanosoma cruzi trypomastigotes assessed as inhibition of cellular invasion incubated for 6 hrs in high-glucose DMEM medium followed by compound washout further infected in BSR cells measured after 72 hrs by fluorescence based analysis; type: functional, organism-based
Method in brief: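 Tissue-culture trypomastigotes exposed to drug dilutions 6 h at 37 C in high-glucose DMEM with 10% FBS, washed 3x PBS, used to infect BSR cells overnight; non-internalised parasites washed off, 1% FBS medium, infection run 72 h further; amastigote fluorescence (ex 488/em 525 nm) read; IC50 for invasion reduction by curve interpolation.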

Trypanosoma cruzi [11] = experiment: Antitrypanosomal activity against Trypanosoma cruzi trymastigotes assessed as blockage of trypomastigote infectivity at >50 uM incubated for 6 hrs followed by compound washout further infected in BSR cells for 18 hrs measured after 120 hrs post infection by inverted fluorescence microscope analysis; type: functional, organism-based; settings: dose microM >50, time 6.0 hrs
Method in brief: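 Trypomastigotes held 6 h in serial drug concentrations, washed 3x PBS, then infect BSR cells at 10:1 trypomastigote:cell for 18 h; at 120 h post-infection, amastigote replication inspected by inverted epifluorescence microscopy (30 images per treatment, DAPI-stained host nuclei) to find the concentration preventing productive infection.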

Trypanosoma cruzi [12] = experiment: Trypanocidal activity against Trypanosoma cruzi CL-Luc-Neon amastigotes infected in BSR cells assessed as inhibition of parasite growth at 20 times IC50 incubated for 20 days measured after 10 days of compound wash out by epifluorescence microscopy analysis; type: functional, organism-based; settings: time 20.0 day; method in brief: as §3
[13] = Selectivity index, ratio of IC50 for cytotoxicity against golden hamster BSR cells to IC50 for antiprotozoal activity against Trypanosoma cruzi epimastigotes; type: toxicity, cell-based; settings: read-out: Selectivity Index
Method in brief: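 Selectivity index as ratio of BSR cell IC50 to epimastigote IC50, both from 72 h Alamar Blue assays.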

[14] = Genotoxicity in human TK6 cells assessed as decrease in cell proliferation at 40 uM incubated for 3 hrs by comet assay relative to control; type: cell-based; design: scale not given: the % may be the effect or the level left; settings: tk6, 3 h
Method in brief: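 TK-6 cells (6 x 10^5 in 1 mL RPMI 1640 with 10% FBS) treated 3 h, washed, cultured 48 h at 37 C, 5% CO2 with agitation, counted at 24 and 48 h; relative suspension growth = TSG treated/TSG control as percentage; three independent experiments.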

Trypanosoma cruzi [15] = experiment: Trypanocidal activity against Trypanosoma cruzi trypomastigotes assessed as inhibition of parasite growth by alamar blue staining based fluorescence analysis; type: functional, organism-based
Trypanosoma cruzi [16] = experiment: Synergistic trypanocidal activity against Trypanosoma cruzi epimastigotes assessed as combination index at IC50 in presence of benznidazole by alamar blue staining based fluorescence analysis; type: functional; method in brief: as §1
Trypanosoma cruzi [17] = experiment: Trypanocidal activity against Trypanosoma cruzi epimastigotes assessed as fold decrease in benznidazole IC50 by alamar blue staining based fluorescence analysis relative to control; type: functional; design: scale not given: the % may be the effect or the level left; method in brief: as §1
Trypanosoma cruzi [18] = experiment: Synergistic trypanocidal activity against Trypanosoma cruzi amastigotes assessed as combination index at IC50 in presence of benznidazole by alamar blue staining based fluorescence analysis; type: functional; method in brief: as §1
[19] = Selectivity index, ratio of cytotoxicity against golden hamster BSR cells to IC50 for antitrypanosomal activity against Trypanosoma cruzi trypomastigotes; type: toxicity, cell-based; settings: read-out: Selectivity Index
Method in brief: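 Selectivity index as ratio of BSR cell IC50 to trypomastigote invasion IC50 (6 h pre-exposure, fluorescence read-out).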

Trypanosoma cruzi [20] = experiment: Antitrypanosomal activity against Trypanosoma cruzi amastigotes infected in BSR cells assessed as inhibition of replication of intracellular amastigotes incubated for 72 hrs by fluorescence based analysis; type: functional, organism-based
Method in brief: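 BSR cells (5 x 10^4/well) attached 6 h, infected overnight with CL-Luc:Neon tissue-culture trypomastigotes at MOI 10, washed 3x PBS, then drug in DMEM with 1% FBS for 72 h; fixed in 4% paraformaldehyde 30 min, fluorescence read ex 488/em 525 nm; IC50 by curve interpolation; triplicates, three experiments.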

Trypanosoma cruzi [21] = experiment: Trypanocidal activity against Trypanosoma cruzi CL-Luc-Neon amastigotes infected in BSR cells assessed as inhibition of parasite growth at 10 times IC50 incubated for 10 days measured after 10 days of compound wash out by epifluorescence microscopy analysis; type: functional, organism-based; settings: time 10.0 day; method in brief: as §3
Trypanosoma cruzi [22] = experiment: Trypanocidal activity against Trypanosoma cruzi CL-Luc-Neon amastigotes infected in BSR cells assessed as inhibition of parasite growth at 10 times IC50 incubated for 20 days measured after 10 days of compound wash out by epifluorescence microscopy analysis; type: functional, organism-based; settings: time 20.0 day; method in brief: as §3
Trypanosoma cruzi [23] = experiment: Antitrypanosomal activity against Trypanosoma cruzi trymastigotes assessed as blockage of trypomastigote infectivity at >100 uM incubated for 6 hrs followed by compound washout further infected in BSR cells for 18 hrs measured after 5 days post infection by inverted fluorescence microscope analysis; settings: dose microM >100, time 6.0 hrs
[24] = Genotoxicity in human TK6 cells assessed as decrease in cell proliferation at 20 uM incubated for 3 hrs by comet assay; type: cell-based; settings: tk6, 3 h
Method in brief: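 TK-6 human lymphoblastoid cells (6 x 10^5 in 1 mL culture medium) exposed 3 h, washed three times, then grown 48 h in fresh medium at 37 C, 5% CO2 with agitation, and counted at 24 h (to adjust density) and at 48 h. Relative suspension growth is total suspension growth (48 h count / pre-treatment count) as % of untreated control. Triplicates, three independent experiments.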

Row | SMILES | IC50 (Trypanosoma cruzi [2]) | IC50 (Trypanosoma cruzi [10]) | IC50 (Trypanosoma cruzi [20]) | selectivity ratio [5] | IC50 [9] | selectivity ratio [13] | selectivity ratio [19] | other results
1 | O=C(CCn1ccnc1)c1ccc(Cl)c(F)c1 | 23.3 µM |  |  |  | 135 µM | 6 |  | 
2 | O=C(CCn1cnc2ccccc21)C12CC3CC(CC(C3)C1)C2 | 24.8 µM |  |  |  | 67.6 µM | 3 |  | 
3 | O=C(Cn1ccnc1[N+](=O)[O-])NCc1ccccc1 [BENZNIDAZOLE] |  | 22.4 µM | 0.5 µM | 504 | 267 µM | 67 | 12 | Activity (Trypanosoma cruzi [6]): Active; Activity (Trypanosoma cruzi [7]): Active; Activity (Trypanosoma cruzi [12]): Active; Activity (Trypanosoma cruzi [23]): inactive
4 | COS(C)(=O)=O [METHANESULFONIC ACID METHYL ESTER] |  |  |  |  |  |  |  | Activity [24]: Toxic
5 | O=C(CCn1ccnc1)c1ccc(F)c2ccccc12 | 7.4 µM | 16.6 µM | 6.1 µM | 12 | 72.2 µM | 10 | 4 | Activity (Trypanosoma cruzi [21]): inactive; Activity (Trypanosoma cruzi [22]): inactive
6 | Cc1ccccc1C(=O)CCn1ccnc1 | 21.4 µM |  |  |  | 145 µM | 7 |  | 

The remaining compounds from weak to strong by IC50 (Trypanosoma cruzi [2]), led by results:

Row | IC50 (Trypanosoma cruzi [2]) | IC50 (Trypanosoma cruzi [10]) | IC50 (Trypanosoma cruzi [20]) | SMILES | selectivity ratio [5] | IC50 [9] | selectivity ratio [13] | selectivity ratio [19] | other results
7 | 21.6 µM | 23 µM | 12.2 µM | O=C(CCn1ccnc1)c1cccc([N+](=O)[O-])c1 | 15 | 177 µM | 8 | 8 | Activity (Trypanosoma cruzi [21]): inactive; Activity (Trypanosoma cruzi [22]): inactive
8 | 12.9 µM |  | 9.1 µM | O=C(CCn1ccnc1)c1ccc([N+](=O)[O-])cc1 | 10 | 93.9 µM | 7 |  | 
9 | 11.1 µM |  |  | COc1cc(OC)cc(C(=O)CCn2cnc3ccccc32)c1 |  | 70.1 µM | 6 |  | 
10 | 2.2 µM | 9.1 µM | 3.3 µM | COc1ccc(C(=O)CCn2ccnc2[N+](=O)[O-])cc1 | 28 | 84.7 µM | 43 | 9 | fold change (FC) (Trypanosoma cruzi [1]): 4; IC50 (Trypanosoma cruzi [3]): 400 nM; IC50 (Trypanosoma cruzi [4]): 1200 nM; Activity (Trypanosoma cruzi [6]): Active; Activity (Trypanosoma cruzi [7]): Active; CI (Trypanosoma cruzi [8]): 0.21; Activity (Trypanosoma cruzi [11]): Active; Activity (Trypanosoma cruzi [12]): Active; Activity [14]: 45%; IC50 (Trypanosoma cruzi [15]): 5.4 µM; CI (Trypanosoma cruzi [16]): 0.33; Activity (Trypanosoma cruzi [17]): 70%; CI (Trypanosoma cruzi [18]): 0.81
